PubChem BioAssay
Activity calls are given as the source filed them.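 How the source made its calls, unless noted: active means visually confirmed hit in the image check and inhibition above 20%; inconclusive means visually confirmed hit but inhibition not above 20%; inactive means no visual hit in the image check.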

Tests used:
[1] = inhibitors of TNFa-induced NFkB p65 translocation, primary screen, imaging, HUVEC, MLSMR starter and 10KST1 sets (AID 438;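 active means inhibition above 20% together with a positive visual image hit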;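 further: compound added about 3h40 before a 20 min TNFalpha stimulation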;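 on inhibition: signal is the nuclear over cytoplasmic p65 intensity ratio per well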); details: HUVEC TNFa-induced p65 nuclear translocation; cell count: measured here: nuclei count (cytotoxicity indicator), at 2.08 µM; inhibition: at 2 µM, stronger effect = higher value, 0% TNFa-plus-vehicle, 100% no-TNFa wells
[2] = reduction of polyQ htt aggregates in cells – imaging, exon1htt(103Q)mCFP cells, high-content imaging, primary screen (AID 483;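 active means visual image review flags a hit and inhibition of aggregation exceeds 20%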;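 further: compound exposure lasted 3 days before fixation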;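 on nuclei count: percent of the per-plate median nuclei count of sample wells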); details: exon1htt(103Q)mCFP cell line, aggregate imaging, at 2 µM; inhibition of aggregation: stronger effect = higher value; nuclei count: measured here: cell count, toxicity
[3] = endothelial E-selectin expression blockers – imaging, HUVEC, immunofluorescence, MLSMR starter and 10KST1 sets, primary screen (AID 487); details: HUVEC TNFalpha-induced E-selectin immunofluorescence imaging, at 2 µM; inhibition: stronger effect = higher value; nuclei count: measured here: cell number, toxicity;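 on inhibition: signal is fraction of cell area covered by stained E-selectin grains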;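 on nuclei count: 100% = median nuclei count of all wells on the same plate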
[4] = target: Voltage-gated potassium channel subunit beta-2 (Rattus norvegicus) (UniProt P62483); assay: inhibitors of rat Kvbeta2 reductase activity – biochemical, NADPH fluorescence, primary screen (AID 622;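 active means fluorescence slope higher than the sample average by over 3 SD, cut at about -0.22 in these data, passing the limit was not always enough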;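 further: slope of raw intensity against log time taken from 70 to 1610 s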); details: recombinant KvBeta, 4-cyanobenzaldehyde reduction, at 10 µM, stronger effect = higher value
Chain of Voltage-gated potassium channel subunit beta-2 (Rattus norvegicus) (P62483 whole entry, looked up): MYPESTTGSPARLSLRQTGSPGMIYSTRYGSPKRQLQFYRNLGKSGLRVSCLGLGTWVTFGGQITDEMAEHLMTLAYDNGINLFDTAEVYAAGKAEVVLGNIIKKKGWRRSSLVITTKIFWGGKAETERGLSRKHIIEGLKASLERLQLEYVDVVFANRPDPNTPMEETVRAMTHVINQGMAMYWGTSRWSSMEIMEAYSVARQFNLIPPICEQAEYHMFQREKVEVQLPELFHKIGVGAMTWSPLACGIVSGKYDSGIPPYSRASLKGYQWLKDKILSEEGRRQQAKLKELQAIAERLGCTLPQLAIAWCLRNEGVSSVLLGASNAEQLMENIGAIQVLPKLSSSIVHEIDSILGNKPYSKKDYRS

[5] = target: Voltage-gated potassium channel subunit beta-2 (Rattus norvegicus) (UniProt P62483); assay: enhancers of rat Kvbeta2 NADPH turnover – biochemical, NADPH fluorescence, primary screen (AID 623;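 active means NADPH fluorescence slope more negative than the mean of all samples by about 3 SD, 99.7% confidence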;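 further: fluorescence intensity change per second fitted from 20 to 320 s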); details: Recombinant KvBeta, NADPH fluorescence decrease slope, 10 min; at 10 µM; stronger effect = lower value
[6] = target: Muscarinic acetylcholine receptor M4 (Homo sapiens) (UniProt P08173); assay: M4-linked GIRK flux change, two-sided – cell-based, HEK293 M4/GIRK, thallium flux, BTC-AM, M4 allosteric agonist project, primary screen (AID 625;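 active means fluorescence slope after compound addition differing from the mean of all tested samples at 99.7% confidence, mostly higher but some lower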;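 further: thallium influx through GIRK channels coupled to M4 in HEK293 cells with BTC-AM dye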); details: at 10 µM, actives lie on both sides
Chain of Muscarinic acetylcholine receptor M4 (Homo sapiens) (P08173 whole entry, looked up): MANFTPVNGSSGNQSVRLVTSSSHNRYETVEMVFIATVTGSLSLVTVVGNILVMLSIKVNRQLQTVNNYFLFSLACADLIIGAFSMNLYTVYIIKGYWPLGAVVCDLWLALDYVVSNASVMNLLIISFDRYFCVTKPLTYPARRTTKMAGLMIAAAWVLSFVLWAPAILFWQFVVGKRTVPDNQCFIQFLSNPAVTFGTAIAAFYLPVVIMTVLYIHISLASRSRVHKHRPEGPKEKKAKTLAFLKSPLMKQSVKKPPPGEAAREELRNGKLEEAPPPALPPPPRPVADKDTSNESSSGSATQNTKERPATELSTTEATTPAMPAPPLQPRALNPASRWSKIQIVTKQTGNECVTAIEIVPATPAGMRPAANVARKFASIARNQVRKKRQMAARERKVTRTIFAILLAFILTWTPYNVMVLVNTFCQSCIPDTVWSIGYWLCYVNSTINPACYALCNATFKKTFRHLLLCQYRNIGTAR
Method in brief: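 assay system = HEK293 cells with M4 receptor and GIRK channels | medium = pH 7.3 thallium assay buffer | doses = 10 µM final, single point | timing = cells overnight at 37 °C, BTC-AM loading 1 h, reads 2 min total | signal = BTC-AM fluorescence, 1 Hz kinetic reads | read-out = post-addition slope, 15–24 s, of baseline-normalized fluorescence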

[7] = blockers of RIG-like receptor reporter activation – cell-based, Sendai virus stimulus, luciferase, 10K MLSCN set, TLR/RLR signaling modifier project, primary screen (AID 602276;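 active means inhibition at or above 50% at 10 µM; inactive means inhibition below 50%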;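 further: firefly luciferase from ISG56 promoter only with Renilla not read in this screen; 0% = Sendai virus plus DMSO and 100% = medium plus DMSO without virus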); details: HEK293 RL24 IRF3 luciferase reporter, at 10 µM, stronger effect = higher value
[8] = TLR3 IRF3 reporter activation blockers – cell-based, poly I:C stimulus, luciferase, 10K MLSCN set, primary screen (AID 602277;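 active means inhibition of the reporter signal at or above 50%; inactive means inhibition below 50%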); details: HEK293-TLR3 RL24 IRF3 luciferase reporter, at 10 µM, stronger effect = higher value

SMILES	cell count [1]	inhibition [1]	inhibition of aggregation [2]	nuclei count [2]	inhibition [3]	nuclei count [3]	fluorescence slope [4]	NADPH fluorescence slope [5]	fluorescence slope [6]	inhibition [7]	inhibition [8]
c1ccc(-c2cn3cccnc3n2)cc1	746	-0.7% (inactive)	12.5% (inactive)	92.7%	-66.8% (inactive)	123%	-0.0209 (active)	-3.7e-06 (inactive)	0.00503 (inactive)	-12.5% (inactive)	-40.2% (inactive)
CCN(CC)C(=O)c1sc(NC(=O)c2ccco2)c(C#N)c1C	752	-1.3% (inactive)	-26% (inactive)	118%	1.3% (inactive)	117%	-0.586 (inactive)	1.3e-05 (inactive)	0.00573 (inactive)	11.4% (inactive)	13.3% (inactive)
CSc1nc2c(ccc3ccccc32)o1	572	4.2% (inactive)	-4.8% (inactive)	104%	-70.5% (inactive)	102%	-0.566 (inactive)	-1.5e-05 (inactive)	0.00656 (inactive)	-5.19% (inactive)	-21.2% (inactive)
CCC1(CC)NC(=O)NC1=O	665	2.2% (inactive)	-5.3% (inactive)	89.9%	12.8% (inactive)	106%	-0.588 (inactive)	-8.1e-05 (inactive)	0.00419 (inactive)	16.7% (inactive)	8.56% (inactive)
COCCCNS(=O)(=O)c1ccc2c(c1)CCN2C(C)=O	416	0.3% (inactive)	-9.3% (inactive)	125%	-31.6% (inactive)	139%	-0.578 (inactive)	1.1e-05 (inactive)	0.00611 (inactive)	15.1% (inactive)	15% (inactive)
O=C(CCSc1nnc(-c2ccncc2)o1)Nc1ccccc1	680	-3.9% (inactive)	1% (inactive)	107%	-26.7% (inactive)	114%	-0.512 (inactive)	-6.6e-05 (inactive)	0.0061 (inactive)	1.76% (inactive)	12.2% (inactive)
COc1ccc(CN2C(=O)c3ccccc3C2C(=O)NC2CCCC2)c(OC)c1 (centres undefined)	671	-4.8% (inactive)	8.3% (inactive)	87.1%	-53.3% (inactive)	112%	-0.443 (inactive)	-4.9e-05 (inactive)	0.00535 (inactive)	14.9% (inactive)	9.49% (inactive)
Cc1nc2nc(Cc3ccccc3)[nH]n2c(=O)c1Cc1ccccc1	351	-3.3% (inactive)	-11.2% (inactive)	97%	-62.2% (inactive)	96.1%	-0.576 (inactive)	-4.3e-05 (inactive)	0.0029 (inactive)	9.12% (inactive)	15.7% (inactive)
CCOC(=O)c1ccc(NC(=O)CCNc2c(N3CCCC3)c(=O)c2=O)cc1	266	0% (inactive)	26.6% (inactive)	70.7%	-20.2% (inactive)	117%	-0.609 (inactive)	5.7e-06 (inactive)	0.00478 (inactive)	4.44% (inactive)	10.6% (inactive)
CCn1nnnc1SCC(=O)Nc1nnc(C(C)C)s1	324	-3% (inactive)	21.9% (inactive)	96.2%	1% (inactive)	116%	-0.361 (inactive)	-4.7e-05 (inactive)	0.0049 (inactive)	5.57% (inactive)	-1.53% (inactive)
O=C(Nc1ccccc1C(=O)N1CCCCCC1)c1cccc(S(=O)(=O)N2CCOCC2)c1	492	-6.5% (inactive)	-11.4% (inactive)	74.5%	-60.5% (inactive)	84.2%	-0.572 (inactive)	-2.1e-05 (inactive)	0.00535 (inactive)	3.13% (inactive)	10.6% (inactive)
CCN(Cc1nc2ccccc2c(=O)[nH]1)Cc1nc2cc(OC)c(OC)cc2c(=O)[nH]1	403	-19.9% (inactive)	0% (inactive)	113%	-17.4% (inactive)	144%	-0.324 (inactive)	-3.7e-06 (inactive)	0.00825 (inactive)	-12.7% (inactive)	-12.6% (inactive)
CN(C=O)CP(=O)(O)CCN1CCCC1=O	447	7% (inactive)	19.4% (inactive)	90.6%	27% (inactive)	106%	-0.589 (inactive)	-5.8e-05 (inactive)	0.00412 (inactive)	14.6% (inactive)	25.4% (inactive)
CCCn1c(SCC(=O)N2CCCc3ccccc32)nnc1-c1ccccn1	471	-0.8% (inactive)	-0.4% (inactive)	100%	-20.1% (inactive)	113%	-0.59 (inactive)	-6.6e-06 (inactive)	0.00584 (inactive)	20.3% (inactive)	20% (inactive)
